Results taken from publication PMC4277207 (ChemMedChem, 2014).
Entries after “also recorded” stand apart in the source; their conditions may differ. Read-outs that look alike come from different tables or passages of the source.

Legend:
[1] = system: D2-like receptor (D2, D3, and D4); experiment: [3H]spiperone binding assay, rat striatal; conditions: ratio of Ki values, rat brain preparation
In short: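 The D2-like assay used [3H]spiperone at 0.2 nM on caudate-putamen membranes at 1.5 mg o.w.w./mL, in agonist-optimised Tris-HCl/KCl/MgCl2/CaCl2 buffer at pH 7.4. Nonspecific binding was set with 1 μM (+)-butaclamol, and KD was 0.4 nM. For two-site curves, the high-affinity Ki is reported. […] Values are means of 3–6 determinations.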

[2] = system: D1-like receptor (D1 and D5); experiment: [3H]SCH 23390 binding assay, rat striatal membranes; conditions: ratio of Ki values, rat brain preparation
human D3 receptor = human D3 receptor (Homo sapiens, UniProt P35462); assay type: cell-based; conditions: hD3-transfected CHOp cells, mitogenesis; for IC50: read-out: Agonist activity: IC50, mean ± SEM of 3–6 determinations
Sequence of human D3 receptor (P35462 whole entry): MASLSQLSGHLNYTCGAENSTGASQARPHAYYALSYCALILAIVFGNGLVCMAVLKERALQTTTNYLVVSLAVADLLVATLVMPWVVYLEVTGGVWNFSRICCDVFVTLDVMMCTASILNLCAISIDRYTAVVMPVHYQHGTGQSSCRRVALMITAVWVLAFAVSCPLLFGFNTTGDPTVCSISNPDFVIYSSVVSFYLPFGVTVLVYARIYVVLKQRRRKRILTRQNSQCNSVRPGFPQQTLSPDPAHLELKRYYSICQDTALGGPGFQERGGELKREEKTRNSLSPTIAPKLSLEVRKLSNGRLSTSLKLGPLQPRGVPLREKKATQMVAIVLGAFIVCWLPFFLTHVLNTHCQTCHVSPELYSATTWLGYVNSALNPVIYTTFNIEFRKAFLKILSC

[3] = assay type: in vitro ADME

Selectivity D2-like/D3 [1] | Selectivity D1-like/D3 [2] | % of Stimulation compared to Quinpirole as the standard agonist (human D3 receptor) [%] | IC50 (human D3 receptor) [nM] | t1/2 in human liver microsomes [3] [min] | Percentage remaining of compounds in human liver microsomes ([3]; 0 h) [%] | Percentage remaining of compounds in human liver microsomes ([3]; 5 min) [%] | Percentage remaining of compounds in human liver microsomes ([3]; 10 min) [%] | Percentage remaining of compounds in human liver microsomes ([3]; 0.25 h) [%] | Percentage remaining of compounds in human liver microsomes ([3]; 0.5 h) [%] | Percentage remaining of compounds in human liver microsomes ([3]; 1 h) [%] | Compound | functional activity at the human D3 receptor (agonist character) (human D3 receptor)
29,800 | 28,300 | 100 | 19 ± 1.5 | >60 | 100 | 96.6 | 99.2 | 99.0 | 90.0 | 65.5 | CCCN(CC[C@]1(O)C[C@@H](NC(=O)c2cccc(-c3noc(C)n3)c2)C1)[C@H]1CCc2nc(N)sc2C1 (relative stereo) [Compound 23, N-(cis-3-(2-(((S)-2-amino-4,5,6,7-tetrahydrobenzo[d]thiazol-6-yl)(propyl)amino)-ethyl)-3-hydroxycyclobutyl)-3-(5-methyl-1,2,4-oxadiazol-3-yl)benzamide] | full D3 agonists; also recorded: full agonist
16,272 | 65,581 | 100 | 2 ± 0.34 | – | – | – | – | – | – | – | CCCN(CCC1(O)CC(NC(=O)c2ccc(F)c(Cl)c2)C1)[C@H]1CCc2nc(N)sc2C1 (stereo in doubt) [Compound 18, N-(cis-3-(2-(((S)-2-amino-4,5,6,7-tetrahydrobenzo[d]thiazol-6-yl)(propyl)amino)-ethyl)-3-hydroxycyclobutyl)-3-chloro-4-fluorobenzamide] | full D3 agonists
12,836 | 84,474 | 100 | 18 ± 2.7 | >60 | 100 | 99.7 | 98.5 | 92.5 | 83.0 | 74.1 | CCCN(CC[C@]1(O)C[C@@H](NC(=O)c2cccc(OC)c2)C1)[C@H]1CCc2nc(N)sc2C1 (relative stereo) [Compound 21, N-(cis-3-(2-(((S)-2-Amino-4,5,6,7-tetrahydrobenzo[d]thiazol-6-yl)(propyl)amino)-ethyl)-3-hydroxycyclobutyl)-3-methoxybenzamide] | full D3 agonists

Compound | Selectivity D2-like/D3 [1] | Selectivity D1-like/D3 [2] | % of Stimulation compared to Quinpirole as the standard agonist (human D3 receptor) [%] | IC50 (human D3 receptor) [nM] | t1/2 in human liver microsomes [3] [min] | Percentage remaining of compounds in human liver microsomes ([3]; 0 h) [%] | Percentage remaining of compounds in human liver microsomes ([3]; 5 min) [%] | Percentage remaining of compounds in human liver microsomes ([3]; 10 min) [%] | Percentage remaining of compounds in human liver microsomes ([3]; 0.25 h) [%] | Percentage remaining of compounds in human liver microsomes ([3]; 0.5 h) [%] | Percentage remaining of compounds in human liver microsomes ([3]; 1 h) [%] | functional activity at the human D3 receptor (agonist character) (human D3 receptor)
CCCN(CCC1(O)CC(NS(=O)(=O)c2ccc(F)c(Cl)c2)C1)[C@H]1CCc2nc(N)sc2C1 (stereo in doubt) [Compound 34, N-(cis-3-(2-(((S)-2-Amino-4,5,6,7-tetrahydrobenzo[d]thiazol-6-yl)(propyl)amino)-ethyl)-3-hydroxycyclobutyl)-3-chloro-4-fluorobenzenesulfonamide] | 1,052 | 18,217 | 100 | 26 ± 4.1 | – | – | – | – | – | – | – | full D3 agonists
